In ChEMBL document CHEMBL3124843, “Synthesis, cytostatic, antimicrobial, and anti-HCV activity of 6-substituted 7-(het)aryl-7-deazapurine ribonucleosides” (J Med Chem, 2014):
Calls of active or inactive are those of the source. No rule for the calls is given here.

Legend:
[1] = Cytotoxicity against human HuH7 cells infected with Hepatitis C virus subtype 2a; type: cell-based, Huh-7
Hepatitis C virus [2] = experiment: Antiviral activity against Hepatitis C virus subtype 2a infected in human HuH7 cells; type: functional, organism-based, Hepacivirus hominis; settings: genotype 2a, Huh-7
[3] = Cytotoxicity against human HuH7 cells infected with Hepatitis C virus subtype 1b; type: cell-based, Huh-7
Hepatitis C virus [4] = experiment: Antiviral activity against Hepatitis C virus subtype 1b infected in human HuH7 cells; type: functional, organism-based, Hepacivirus hominis; settings: genotype 1b, Huh-7
Candida tropicalis = experiment: Antifungal activity against Candida tropicalis after 48 hrs; type: functional, organism-based
Pichia kudriavzevii = experiment: Antifungal activity against Candida crusei after 48 hrs; type: functional, organism-based
Candida parapsilosis = experiment: Antifungal activity against Candida parapsilosis after 48 hrs; type: functional, organism-based
Candida albicans = experiment: Antifungal activity against Candida albicans after 48 hrs; type: functional, organism-based
Pseudomonas aeruginosa [5] = experiment: Antibacterial activity against multi-resistant Pseudomonas aeruginosa A/16575 after 24 hrs; type: functional, organism-based
Escherichia coli [6] = experiment: Antibacterial activity against multi-resistant Escherichia coli C/16702 after 24 hrs; type: functional, organism-based
[7] = test system: Staphylococcus haemolyticus; experiment: Antibacterial activity against methicillin-resistant Staphylococcus haemolyticus A/16568 after 24 hrs; type: functional, organism-based
Staphylococcus aureus [8] = experiment: Antibacterial activity against methicillin-resistant Staphylococcus aureus MRSA 4591 after 24 hrs; type: functional, organism-based
Pseudomonas aeruginosa [9] = experiment: Antibacterial activity against Pseudomonas aeruginosa CCM 3955 after 24 hrs; type: functional, organism-based
Escherichia coli [10] = experiment: Antibacterial activity against Escherichia coli CCM 3954 after 24 hrs; type: functional, organism-based
Staphylococcus aureus [11] = experiment: Antibacterial activity against Staphylococcus aureus CCM 3953 after 24 hrs; type: functional, organism-based
Enterococcus faecalis = experiment: Antibacterial activity against Enterococcus faecalis CCM 4224 after 24 hrs; type: functional, organism-based
[12] = Antiproliferative activity against human HeLaS3 cells after 72 hrs by XTT assay; type: functional, cell-based; settings: HeLa S3, 72 h
Outline: (§1)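 Antiproliferative test on HL-60 promyelocytic leukemia and HeLa S3 cervical carcinoma cells growing in liquid suspension.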

HL-60 = experiment: Antiproliferative activity against human HL60 cells after 72 hrs by XTT assay; type: functional, cell-based; settings: HL-60, 72 h; outline: as §1
HepG2 = experiment: Antiproliferative activity against human HepG2 cells after 72 hrs by XTT assay; type: functional, cell-based; settings: HepG2, 72 h
MRC5 = experiment: Cytostatic activity against human MRC5 cells after 72 hrs by MTT assay; type: ADME, cell-based; settings: MRC5, 72 h
Outline: (§2)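 IC50 is the concentration that cuts cell growth by 50%, read by quantitative metabolic MTT staining after a 3-day treatment. The resistant sublines were made by raising the concentration of the cytotoxic drug step by step. CEM-DNR-bulk (daunorubicin-selected) stably overexpresses mrp-1. K562-TAX (paclitaxel-selected) expresses only mdr-1. HCT116p53−/− carries null p53 alleles. BJ and MRC-5 are nonmalignant fibroblasts.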

BJ = experiment: Cytostatic activity against human BJ cells after 72 hrs by MTT assay; type: ADME, cell-based; outline: as §2
HCT-116 [13] = experiment: Cytostatic activity against p53-deficient human HCT116 cells after 72 hrs by MTT assay; type: functional, cell-based; settings: HCT-116, 72 h; outline: as §2
HCT-116 [14] = experiment: Cytostatic activity against human HCT116 cells after 72 hrs by MTT assay; type: functional, cell-based; settings: HCT-116, 72 h; outline: as §2
A549 = experiment: Cytostatic activity against human A549 cells after 72 hrs by MTT assay; type: functional, cell-based; settings: A549, 72 h; outline: as §2
K562 [15] = experiment: Cytostatic activity against paclitaxel-resistant human K562 cells after 72 hrs by MTT assay; type: functional, cell-based; settings: K562, 72 h; outline: as §2
K562 [16] = experiment: Cytostatic activity against human K562 cells after 72 hrs by MTT assay; type: functional, cell-based; settings: K562, 72 h; outline: as §2
[17] = Cytostatic activity against human CEM-DNR-bulk cells after 72 hrs by MTT assay; type: functional, cell-based; outline: as §2
CCRF-CEM = experiment: Cytostatic activity against human CCRF-CEM cells after 72 hrs by MTT assay; type: functional, cell-based; outline: as §2

| Structure (SMILES) | CC50 [1] [µM] | EC50 (Hepatitis C virus [2]) [µM] | CC50 [3] [µM] | EC50 (Hepatitis C virus [4]) [µM] | Activity (Candida tropicalis) | Activity (Pichia kudriavzevii) | Activity (Candida parapsilosis) | Activity (Candida albicans) | Activity (Pseudomonas aeruginosa [5]) | Activity (Escherichia coli [6]) | Activity [7] | Activity (Staphylococcus aureus [8]) | Activity (Pseudomonas aeruginosa [9]) | Activity (Escherichia coli [10]) | Activity (Staphylococcus aureus [11]) | Activity (Enterococcus faecalis) | IC50 [12] [µM] | IC50 (HL-60) [µM] | IC50 (HepG2) [µM] | IC50 (MRC5) [µM] | further results |
| --- | --- | --- | --- | --- | --- | --- | --- | --- | --- | --- | --- | --- | --- | --- | --- | --- | --- | --- | --- | --- | --- |
| Cc1ncnc2c1c(-c1ccoc1)cn2[C@@H]1O[C@H](CO)[C@@H](O)[C@H]1O | > 44 | > 44 | > 44 | 4.43 | inactive | inactive | inactive | inactive | inactive | inactive | inactive | inactive | inactive | inactive | inactive | inactive | > 20 | > 15 | 5.32 | 98.3 | IC50 (BJ): 89.2 µM; IC50 (HCT-116 [13]): > 20 µM; IC50 (HCT-116 [14]): > 20 µM; IC50 (A549): > 20 µM; IC50 (K562 [15]): > 20 µM; IC50 (K562 [16]): > 20 µM; IC50 [17]: > 20 µM; IC50 (CCRF-CEM): > 20 µM |
| O=c1[nH]cnc2c1c(-c1ccco1)cn2[C@@H]1O[C@H](CO)[C@@H](O)[C@H]1O | > 44 | > 44 | > 44 | > 44 | inactive | inactive | inactive | inactive | inactive | inactive | inactive | inactive | inactive | inactive | inactive | inactive | 5.78 | 2.2 | > 15 | > 100 | IC50 (BJ): > 100 µM; IC50 (HCT-116 [13]): > 20 µM; IC50 (HCT-116 [14]): 18.3 µM; IC50 (A549): > 20 µM; IC50 (K562 [15]): 17.8 µM; IC50 (K562 [16]): 15.5 µM; IC50 [17]: > 20 µM; IC50 (CCRF-CEM): > 20 µM |
| Nc1nc(N)c2c(-c3ccsc3)cn([C@@H]3O[C@H](CO)[C@@H](O)[C@H]3O)c2n1 | > 44 | > 44 | > 44 | > 44 | inactive | inactive | inactive | inactive | inactive | inactive | inactive | inactive | inactive | inactive | inactive | inactive | > 20 | > 20 | > 20 | > 100 | IC50 (BJ): > 100 µM; IC50 (HCT-116 [13]): > 20 µM; IC50 (HCT-116 [14]): > 20 µM; IC50 (A549): > 100 µM; IC50 (K562 [15]): > 20 µM; IC50 (K562 [16]): > 20 µM; IC50 [17]: > 20 µM; IC50 (CCRF-CEM): > 20 µM |
| Cc1ncnc2c1c(Br)cn2[C@@H]1O[C@H](CO)[C@@H](O)[C@H]1O | 28.2 | 20.7 | 35.6 | 12 | inactive | inactive | inactive | inactive | inactive | inactive | inactive | inactive | inactive | inactive | inactive | inactive | 13.8 | 7.24 | 5.55 | 24.4 | IC50 (BJ): > 100 µM; IC50 (HCT-116 [13]): 19.6 µM; IC50 (HCT-116 [14]): 15.7 µM; IC50 (A549): > 20 µM; IC50 (K562 [15]): 15.8 µM; IC50 (K562 [16]): > 20 µM; IC50 [17]: > 20 µM; IC50 (CCRF-CEM): 15 µM |
| COc1nc(N)nc2c1c(-c1ccccc1)cn2[C@@H]1O[C@H](CO)[C@@H](O)[C@H]1O | > 44 | > 44 | > 44 | > 44 | inactive | inactive | inactive | inactive | inactive | inactive | inactive | inactive | inactive | inactive | inactive | inactive | > 20 | > 20 | > 20 | > 100 | IC50 (BJ): > 100 µM; IC50 (HCT-116 [13]): > 20 µM; IC50 (HCT-116 [14]): > 20 µM; IC50 (A549): > 20 µM; IC50 (K562 [15]): > 20 µM; IC50 (K562 [16]): > 20 µM; IC50 [17]: > 20 µM; IC50 (CCRF-CEM): > 20 µM |
| Cc1nc(N)c2c(-c3cc4ccccc4o3)cn([C@@H]3O[C@H](CO)[C@@H](O)[C@H]3O)c2n1 | 39.1 | 18.2 | 39.2 | 6.14 | inactive | inactive | inactive | inactive | inactive | inactive | inactive | inactive | inactive | inactive | inactive | inactive | > 20 | > 20 | > 20 | 91.8 | IC50 (BJ): > 100 µM; IC50 (HCT-116 [13]): 13.1 µM; IC50 (HCT-116 [14]): > 20 µM; IC50 (A549): > 20 µM; IC50 (K562 [15]): 4.99 µM; IC50 (K562 [16]): 15.7 µM; IC50 [17]: 6.31 µM; IC50 (CCRF-CEM): > 20 µM |
